Assay results as given in ChEMBL document CHEMBL1145069, “Stereospecific synthesis of 5-substituted 2-bisarylthiocyclopentane carboxylic acids as specific matrix metalloproteinase inhibitors” (J Med Chem, 2003).

Organism: Homo sapiens
Assay: In vitro metabolic stability and first pass metabolism was evaluated in human hepatic microsomes
Assay type: ADME, Liver
Details: not given

| MF [%] | SMILES |
| --- | --- |
| 63 | O=C(O)[C@H]1[C@H](Cn2nnc3ccccc3c2=O)CC[C@@H]1SCCc1ccc(-c2ccc(Cl)cc2)cc1 |
| 61 | O=C(O)[C@H]1[C@H](CN2C(=O)c3ccccc3C2=O)CC[C@@H]1SCCc1ccc(-c2ccc(Cl)cc2)cc1 |

Organism: Homo sapiens
Assay: In vitro absorption was measured in Caco-2 cell
Assay type: ADME
Details: not given

| Absorption [%] | SMILES |
| --- | --- |
| 91 | O=C(O)[C@H]1[C@H](Cn2nnc3ccccc3c2=O)CC[C@@H]1SCCc1ccc(-c2ccc(Cl)cc2)cc1 |
| 94 | O=C(O)[C@H]1[C@H](CN2C(=O)c3ccccc3C2=O)CC[C@@H]1SCCc1ccc(-c2ccc(Cl)cc2)cc1 |

Test system: not listed separately
Assay: Bioavailability determined
Assay type: ADME, organism-based
Details: eutheria, in vivo

| SMILES | bioavailability [%] |
| --- | --- |
| O=C(NO)C(CCn1nnc2ccccc2c1=O)CSc1ccc(-c2ccc(Cl)cc2)cc1 (configuration not stated) | < 30 |

Organism: Rattus norvegicus
Assay: In vitro metabolic stability and first pass metabolism was evaluated in rat hepatic microsomes
Assay type: ADME, Liver
Details: not given

| MF [%] | SMILES |
| --- | --- |
| 76 | O=C(O)[C@H]1[C@H](Cn2nnc3ccccc3c2=O)CC[C@@H]1SCCc1ccc(-c2ccc(Cl)cc2)cc1 |
| 43 | O=C(O)[C@H]1[C@H](CN2C(=O)c3ccccc3C2=O)CC[C@@H]1SCCc1ccc(-c2ccc(Cl)cc2)cc1 |

Molecular target: Matrix metalloproteinase-9 (Homo sapiens, UniProt P14780)
Assay: Inhibitory activity against matrix metalloprotease-9 (MMP9)
Details: not given

Matrix metalloproteinase-9, sequence (P14780 whole entry): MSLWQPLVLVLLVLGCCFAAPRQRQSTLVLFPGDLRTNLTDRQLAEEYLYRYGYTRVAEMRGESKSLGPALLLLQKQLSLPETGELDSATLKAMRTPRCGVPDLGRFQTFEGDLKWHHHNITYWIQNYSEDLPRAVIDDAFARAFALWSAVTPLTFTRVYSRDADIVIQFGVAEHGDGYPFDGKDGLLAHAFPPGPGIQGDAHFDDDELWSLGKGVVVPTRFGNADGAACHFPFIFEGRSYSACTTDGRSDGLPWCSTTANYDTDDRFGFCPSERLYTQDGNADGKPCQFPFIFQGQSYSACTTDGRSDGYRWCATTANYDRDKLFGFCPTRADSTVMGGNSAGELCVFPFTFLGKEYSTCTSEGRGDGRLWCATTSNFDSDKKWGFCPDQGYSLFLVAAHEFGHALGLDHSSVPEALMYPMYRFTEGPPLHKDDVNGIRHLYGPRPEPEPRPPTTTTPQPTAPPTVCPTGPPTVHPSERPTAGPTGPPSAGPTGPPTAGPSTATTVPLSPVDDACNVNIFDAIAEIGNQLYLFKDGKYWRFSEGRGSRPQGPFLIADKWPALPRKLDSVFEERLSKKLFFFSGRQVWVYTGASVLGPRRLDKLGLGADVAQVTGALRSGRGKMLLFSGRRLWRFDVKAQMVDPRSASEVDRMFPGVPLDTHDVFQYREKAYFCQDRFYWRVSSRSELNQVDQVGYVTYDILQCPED

| IC50 [nM] | SMILES |
| --- | --- |
| 58 | CN1C(=O)N(C[C@H](C(=O)NO)[C@@H](CC2CCCC2)C(=O)N2CCCCC2)C(=O)C1(C)C |
| 24 | O=C(O)[C@H]1[C@H](Cn2nnc3ccccc3c2=O)CC[C@@H]1SCCc1ccc(-c2ccc(Cl)cc2)cc1 |
| 13 | O=C(O)[C@H]1[C@H](CN2C(=O)c3ccccc3C2=O)CC[C@@H]1SCCc1ccc(-c2ccc(Cl)cc2)cc1 |

| SMILES | IC50 [nM] |
| --- | --- |
| O=C(NO)C(CCn1nnc2ccccc2c1=O)CSc1ccc(-c2ccc(Cl)cc2)cc1 (configuration not stated) | 0.5 |

Molecular target: T1, Interstitial collagenase (Homo sapiens, UniProt P03956)
T1 sequence (P03956 whole entry): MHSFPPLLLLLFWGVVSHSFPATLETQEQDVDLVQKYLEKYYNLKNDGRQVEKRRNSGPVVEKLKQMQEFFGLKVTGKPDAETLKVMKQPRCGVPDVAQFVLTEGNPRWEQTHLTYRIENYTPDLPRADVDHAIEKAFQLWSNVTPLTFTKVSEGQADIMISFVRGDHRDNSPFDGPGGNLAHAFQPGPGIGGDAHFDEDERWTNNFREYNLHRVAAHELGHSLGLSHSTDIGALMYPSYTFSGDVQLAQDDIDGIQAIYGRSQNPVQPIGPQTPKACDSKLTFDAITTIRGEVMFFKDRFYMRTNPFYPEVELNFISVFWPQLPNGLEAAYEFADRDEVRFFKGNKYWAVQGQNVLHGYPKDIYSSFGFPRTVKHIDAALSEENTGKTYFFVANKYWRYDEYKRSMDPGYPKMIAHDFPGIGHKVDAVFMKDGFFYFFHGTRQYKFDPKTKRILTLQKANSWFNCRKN
Assay: Inhibitory activity against matrix metalloprotease-1 (MMP1)
Details: not given

| IC50 [nM] | SMILES |
| --- | --- |
| > 70000 | O=C(O)[C@H]1[C@H](Cn2nnc3ccccc3c2=O)CC[C@@H]1SCCc1ccc(-c2ccc(Cl)cc2)cc1 |
| 50000 | O=C(O)[C@H]1[C@H](CN2C(=O)c3ccccc3C2=O)CC[C@@H]1SCCc1ccc(-c2ccc(Cl)cc2)cc1 |

| SMILES | IC50 [nM] |
| --- | --- |
| O=C(NO)C(CCn1nnc2ccccc2c1=O)CSc1ccc(-c2ccc(Cl)cc2)cc1 (configuration not stated) | > 10000 |

Molecular target: 72 kDa type IV collagenase (Homo sapiens, UniProt P08253)
Assay: Inhibitory activity against matrix metalloprotease-2 (MMP2)
Details: not given

72 kDa type IV collagenase, sequence (P08253 whole entry): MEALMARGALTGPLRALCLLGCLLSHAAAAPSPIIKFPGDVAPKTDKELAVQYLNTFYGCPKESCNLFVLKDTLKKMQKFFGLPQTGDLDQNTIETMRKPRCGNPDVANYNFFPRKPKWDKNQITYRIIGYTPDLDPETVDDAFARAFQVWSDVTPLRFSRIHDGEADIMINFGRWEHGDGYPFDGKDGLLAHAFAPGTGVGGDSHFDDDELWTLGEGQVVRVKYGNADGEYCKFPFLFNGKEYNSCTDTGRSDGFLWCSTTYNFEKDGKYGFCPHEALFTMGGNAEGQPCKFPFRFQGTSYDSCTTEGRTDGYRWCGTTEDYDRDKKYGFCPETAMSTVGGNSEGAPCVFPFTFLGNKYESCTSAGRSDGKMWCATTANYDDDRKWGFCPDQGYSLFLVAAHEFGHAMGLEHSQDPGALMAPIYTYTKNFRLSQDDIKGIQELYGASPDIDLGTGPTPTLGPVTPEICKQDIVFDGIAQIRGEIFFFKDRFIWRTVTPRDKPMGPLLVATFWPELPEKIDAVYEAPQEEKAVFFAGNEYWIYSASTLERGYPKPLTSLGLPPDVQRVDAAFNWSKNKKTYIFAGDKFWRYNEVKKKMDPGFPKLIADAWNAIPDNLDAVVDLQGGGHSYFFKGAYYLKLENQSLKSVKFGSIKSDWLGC

| IC50 [nM] | SMILES |
| --- | --- |
| 154 | CN1C(=O)N(C[C@H](C(=O)NO)[C@@H](CC2CCCC2)C(=O)N2CCCCC2)C(=O)C1(C)C |
| 106 | O=C(O)[C@H]1[C@H](Cn2nnc3ccccc3c2=O)CC[C@@H]1SCCc1ccc(-c2ccc(Cl)cc2)cc1 |
| 73 | O=C(O)[C@H]1[C@H](CN2C(=O)c3ccccc3C2=O)CC[C@@H]1SCCc1ccc(-c2ccc(Cl)cc2)cc1 |

| SMILES | IC50 [nM] |
| --- | --- |
| O=C(NO)C(CCn1nnc2ccccc2c1=O)CSc1ccc(-c2ccc(Cl)cc2)cc1 (configuration not stated) | 0.06 |

Molecular target: Collagenase 3 (Homo sapiens, UniProt P45452)
Assay: Inhibitory activity against matrix metalloprotease-13 (MMP13)
Details: not given

| IC50 [nM] | SMILES |
| --- | --- |
| 391 | O=C(O)[C@H]1[C@H](Cn2nnc3ccccc3c2=O)CC[C@@H]1SCCc1ccc(-c2ccc(Cl)cc2)cc1 |
| 129 | O=C(O)[C@H]1[C@H](CN2C(=O)c3ccccc3C2=O)CC[C@@H]1SCCc1ccc(-c2ccc(Cl)cc2)cc1 |

| SMILES | IC50 [nM] |
| --- | --- |
| O=C(NO)C(CCn1nnc2ccccc2c1=O)CSc1ccc(-c2ccc(Cl)cc2)cc1 (configuration not stated) | 1.2 |

Test system: Mus musculus
Assay: Tested for antitumor activity in mice against B16F10 melanoma measured as reduction in number of metastases at 100 mg/kg (ip)
Assay type: functional
Details: not given
Method in brief: (§1)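 B16-F10 cells passaged in vitro, then 2×10^5 cells per mouse injected into the tail vein of B6D2F1 mice in PBS with 0.5% foetal calf serum. 7 mice per group. Dosing i.p. or p.o. 1 h before inoculation, then daily for 3 days (four doses). Lungs collected on day 11 and fixed in Bouin's fluid. Metastases per lung (total and ≥1 mm) given as % of control mean.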

| SMILES | No. of metastases |
| --- | --- |
| O=C(O)[C@H]1[C@H](Cn2nnc3ccccc3c2=O)CC[C@@H]1SCCc1ccc(-c2ccc(Cl)cc2)cc1 | 51 |
| O=C(O)[C@H]1[C@H](CN2C(=O)c3ccccc3C2=O)CC[C@@H]1SCCc1ccc(-c2ccc(Cl)cc2)cc1 | 96 |

Test system: Mus musculus
Assay: Tested for antitumor activity in mice against B16F10 melanoma measured as reduction in number of metastases at 100 mg/kg (po)
Assay type: functional
Details: not given
Method in brief: as §1

| SMILES | No. of metastases |
| --- | --- |
| O=C(O)[C@H]1[C@H](Cn2nnc3ccccc3c2=O)CC[C@@H]1SCCc1ccc(-c2ccc(Cl)cc2)cc1 | 65 |
| O=C(O)[C@H]1[C@H](CN2C(=O)c3ccccc3C2=O)CC[C@@H]1SCCc1ccc(-c2ccc(Cl)cc2)cc1 | 69 |

Test system: Mus musculus
Assay: Tested for antitumor activity in mice against B16F10 melanoma measured as reduction in number of metastases at 200 mg/kg (ip)
Assay type: functional
Details: not given
Method in brief: as §1

| SMILES | No. of metastases |
| --- | --- |
| O=C(O)[C@H]1[C@H](Cn2nnc3ccccc3c2=O)CC[C@@H]1SCCc1ccc(-c2ccc(Cl)cc2)cc1 | 31 |
| O=C(O)[C@H]1[C@H](CN2C(=O)c3ccccc3C2=O)CC[C@@H]1SCCc1ccc(-c2ccc(Cl)cc2)cc1 | 43 |

Test system: Mus musculus
Assay: Tested for antitumor activity in mice against B16F10 melanoma measured as reduction in number of metastases at 200 mg/kg (po)
Assay type: functional
Details: not given
Method in brief: as §1

| SMILES | No. of metastases |
| --- | --- |
| O=C(O)[C@H]1[C@H](Cn2nnc3ccccc3c2=O)CC[C@@H]1SCCc1ccc(-c2ccc(Cl)cc2)cc1 | 80 |
| O=C(O)[C@H]1[C@H](CN2C(=O)c3ccccc3C2=O)CC[C@@H]1SCCc1ccc(-c2ccc(Cl)cc2)cc1 | 64.5 |

Molecular target: Stromelysin-1 (Homo sapiens, UniProt P08254)
Assay: Inhibitory activity against matrix metalloprotease-3 (MMP3)
Details: not given

Stromelysin-1, sequence (P08254 whole entry): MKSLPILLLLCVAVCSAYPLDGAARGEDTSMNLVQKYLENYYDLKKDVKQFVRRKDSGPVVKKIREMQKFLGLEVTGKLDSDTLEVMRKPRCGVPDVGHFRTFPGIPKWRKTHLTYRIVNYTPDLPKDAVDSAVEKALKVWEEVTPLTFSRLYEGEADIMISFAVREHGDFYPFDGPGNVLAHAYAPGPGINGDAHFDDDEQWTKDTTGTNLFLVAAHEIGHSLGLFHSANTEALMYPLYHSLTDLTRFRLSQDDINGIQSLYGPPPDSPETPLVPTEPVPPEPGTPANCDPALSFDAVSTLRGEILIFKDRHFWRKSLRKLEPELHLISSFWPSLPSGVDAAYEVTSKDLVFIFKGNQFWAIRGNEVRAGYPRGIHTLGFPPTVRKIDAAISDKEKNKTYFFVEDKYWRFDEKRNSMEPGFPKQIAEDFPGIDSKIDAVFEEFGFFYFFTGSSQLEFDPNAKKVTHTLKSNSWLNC

| IC50 [nM] | SMILES |
| --- | --- |
| 62 | O=C(O)[C@H]1[C@H](Cn2nnc3ccccc3c2=O)CC[C@@H]1SCCc1ccc(-c2ccc(Cl)cc2)cc1 |
| 45 | O=C(O)[C@H]1[C@H](CN2C(=O)c3ccccc3C2=O)CC[C@@H]1SCCc1ccc(-c2ccc(Cl)cc2)cc1 |

| SMILES | IC50 [nM] |
| --- | --- |
| O=C(NO)C(CCn1nnc2ccccc2c1=O)CSc1ccc(-c2ccc(Cl)cc2)cc1 (configuration not stated) | 10 |
